Measurements from ChEMBL document CHEMBL4477166, “18β-Glycyrrhetinic Acid Derivatives Possessing a Trihydroxylated A Ring Are Potent Gram-Positive Antibacterial Agents” (2016).
Converted amounts (≈) assume the structure as drawn. The source made the active and inactive calls. The calls are words filed in the database; no cut-off is given here.

Assays:
Streptomyces scabiei [1] = experiment: Reduction in murX expression in Streptomyces scabiei CGMCC4.7610246 at 0.5 times MIC by qRT-PCR analysis relative to control; type: functional, organism-based
Summary of the method: (§1)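 Bacteria were grown in broth with compound at 0.5 × MIC or vehicle to exponential phase (OD620 = 0.4) and then pelleted. Total RNA was reverse-transcribed, and SYBR-based real-time PCR was run against housekeeping genes. Relative expression versus control was calculated by 2^−ΔΔCT. Mean ± SEM, n = 3, significance at p < 0.05.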

Pseudomonas aeruginosa [2] = experiment: Antibacterial activity against Pseudomonas aeruginosa at 100 uM measured after 5 to 6 hrs by microdilution assay; type: functional, organism-based
Bacillus subtilis [3] = experiment: Antibacterial activity against Bacillus subtilis ATCC 6051 by microdilution assay; type: functional
Summary of the method: (§2)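 Turbidimetric broth microdilution. Log-phase cells were washed and resuspended in broth (LB at 37 °C for B. subtilis and S. aureus; oat bran broth at 28 °C for S. scabies) and seeded at 1 × 10⁵ CFU/mL. Twofold serial dilutions were made with DMSO ≤1% (v/v). A620 was read, then plates were incubated with vigorous shaking. MIC was the lowest concentration with no apparent growth versus vehicle-only medium without cells. Run in triplicate.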

Streptomyces scabiei [4] = experiment: Antibacterial activity against Streptomyces scabiei CGMCC4.7610246 by microdilution assay; type: functional; summary of the method: as §2
Streptomyces scabiei [5] = experiment: Antibacterial activity against Streptomyces scabiei CGMCC4.7610246 at 0.5 times MIC by time-kill analysis; type: functional, organism-based
Summary of the method: (§3)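 Killing kinetics for S. scabies in oat bran broth at 28 °C, starting at 5 × 10⁵ CFU/mL. Exposure was 0.5×, 1×, 2× or 4× MIC, with negative and positive controls. Samples of 1 mL were withdrawn at 0, 4, 8, 16, 24 and 36 h, serially diluted and plated, and survival was calculated from colony counts. Performed in triplicate.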

Staphylococcus aureus [6] = experiment: Antibacterial activity against Staphylococcus aureus ATCC 25923 by microdilution assay; type: functional; summary of the method: as §2
Staphylococcus aureus [7] = experiment: Antibacterial activity against methicillin-resistant Staphylococcus aureus by microdilution assay; type: functional
Summary of the method: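 Log-phase cells seeded at 1 × 10⁵ CFU/mL. Twofold serial dilutions made in broth with DMSO cosolvent, at most 1% v/v. Turbidity read at 620 nm before and after incubation with vigorous shaking. MIC is the lowest concentration with no apparent growth versus the medium-plus-vehicle control. Run in triplicate.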

Bacillus subtilis [8] = experiment: Antibacterial activity against Bacillus subtilis ATCC 6051 at 0.5 times MIC by time-kill analysis; type: functional, organism-based
Summary of the method: (§4)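 Time-kill in LB at 37 °C. B. subtilis or S. aureus suspensions were set at 5 × 10⁵ CFU/mL and exposed to 0.5×, 1×, 2× and 4× MIC alongside negative and positive controls. Samples of 1 mL were taken at 0, 2, 4, 6, 8, 12 and 24 h, serially diluted and plated for viable counts, and survival was calculated. Three repeats.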

Pseudomonas aeruginosa [9] = experiment: Antibacterial activity against multi-drug resistant Pseudomonas aeruginosa at 100 uM measured after 5 to 6 hrs by microdilution assay; type: functional, organism-based
Summary of the method: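 Log-phase cells seeded at 1 × 10⁵ CFU/mL. Single-dose screen at 100 μM, with DMSO cosolvent at most 1% v/v. Growth measured turbidimetrically at 620 nm, before and after incubation with vigorous shaking.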

Staphylococcus aureus [10] = experiment: Antibacterial activity against Staphylococcus aureus ATCC 25923 at 0.5 times MIC by time-kill analysis; type: functional, organism-based; summary of the method: as §4
Streptomyces scabiei [11] = experiment: Reduction in p450 expression in Streptomyces scabiei CGMCC4.7610246 at 0.5 times MIC by qRT-PCR analysis relative to control; type: functional, organism-based; summary of the method: as §1
Staphylococcus aureus [12] = experiment: Antibacterial activity against Staphylococcus aureus ATCC 25923 by time-kill analysis; type: functional, organism-based; summary of the method: as §4
Escherichia coli [13] = experiment: Antibacterial activity against Escherichia coli at 100 uM measured after 5 to 6 hrs by microdilution assay; type: functional, organism-based
Bacillus subtilis [14] = experiment: Antibacterial activity against Bacillus subtilis ATCC 6051 by time-kill analysis; type: functional, organism-based; summary of the method: as §4
Streptomyces scabiei [15] = experiment: Antibacterial activity against Streptomyces scabiei CGMCC4.7610246 by time-kill analysis; type: functional, organism-based; summary of the method: as §3
Escherichia coli [16] = experiment: Antibacterial activity against Escherichia coli ATCC 25922 measured after overnight incubation by microplate dilution assay; type: functional
Escherichia coli [17] = experiment: Antibacterial activity against Escherichia coli measured after 5 to 6 hrs by microdilution titre technique; type: functional
Bacillus thuringiensis = experiment: Antibacterial activity against Bacillus thuringiensis measured after 5 to 6 hrs by microdilution titre technique; type: functional
Staphylococcus aureus [18] = experiment: Inhibition of seaR expression in methicillin-resistant Staphylococcus aureus at 0.5 times MIC by qRT-PCR analysis relative to control; type: functional, organism-based
Summary of the method: (§5)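 MRSA grown in broth containing either 0.5 × MIC of test compound or vehicle alone. Cells harvested at exponential phase (OD₆₂₀ = 0.4). Total RNA reverse-transcribed, then SYBR-based real-time PCR run. Relative expression computed by the 2^−ΔΔCT method against the vehicle control or the parent-acid-treated group. Mean ± SEM, n = 3; significance set at p < 0.05.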

Staphylococcus aureus [19] = experiment: Effect on lytM expression in Staphylococcus aureus ATCC 25923 at 0.5 times MIC by qRT-PCR analysis; type: functional, organism-based; summary of the method: as §1
Staphylococcus aureus [20] = experiment: Upregulation of seaR expression in Staphylococcus aureus ATCC 25923 at 0.5 times MIC by qRT-PCR analysis relative to control; type: functional, organism-based; summary of the method: as §1
Bacillus subtilis [21] = experiment: Reduction in mmD expression in Bacillus subtilis ATCC 6051 at 0.5 times MIC by qRT-PCR analysis relative to control; type: functional, organism-based; summary of the method: as §1
Bacillus subtilis [22] = experiment: Upregulation of yhdT expression in Bacillus subtilis ATCC 6051 at 0.5 times MIC by qRT-PCR analysis relative to control; type: functional, organism-based; summary of the method: as §1
Bacillus subtilis [23] = experiment: Upregulation of yqhB expression in Bacillus subtilis ATCC 6051 at 0.5 times MIC by qRT-PCR analysis relative to control; type: functional, organism-based; summary of the method: as §1
Staphylococcus aureus [24] = experiment: Upregulation of hla expression in Staphylococcus aureus ATCC 25923 at 0.5 times MIC by qRT-PCR analysis relative to control; type: functional, organism-based; summary of the method: as §1
Staphylococcus aureus [25] = experiment: Reduction in narG expression in methicillin-resistant Staphylococcus aureus at 0.5 times MIC by qRT-PCR analysis relative to control; type: functional, organism-based; summary of the method: as §5
Staphylococcus aureus [26] = experiment: Inhibition of hla expression in methicillin-resistant Staphylococcus aureus at 0.5 times MIC by qRT-PCR analysis relative to control; type: functional, organism-based; summary of the method: as §5
Staphylococcus aureus [27] = experiment: Reduction in narG expression in Staphylococcus aureus ATCC 25923 at 0.5 times MIC by qRT-PCR analysis relative to control; type: functional, organism-based; summary of the method: as §1

Row | SMILES | Activity (Pseudomonas aeruginosa [2]) | MIC (Bacillus subtilis [3]) [µg/mL] | MIC (Streptomyces scabiei [4]) [µg/mL] | MIC (Staphylococcus aureus [6]) [µg/mL] | MIC (Staphylococcus aureus [7]) [µg/mL] | Activity (Pseudomonas aeruginosa [9]) | Activity (Escherichia coli [13]) | also measured
1 | COC(=O)[C@@]1(C)CC[C@]2(C)CC[C@]3(C)C(=CC[C@@H]4[C@@]5(C)[C@@H](O)[C@H](O)[C@H](O)C(C)(C)[C@@H]5CC[C@]43C)[C@@H]2C1 | inactive | 4 (≈ 7.96 µM) | 1 (≈ 1.99 µM) | 2 (≈ 3.98 µM) | > 32 | inactive | inactive | Activity (Streptomyces scabiei [1]): Active; Activity (Streptomyces scabiei [5]): inactive; Activity (Bacillus subtilis [8]): inactive; Activity (Staphylococcus aureus [10]): inactive; Activity (Streptomyces scabiei [11]): Active; Activity (Staphylococcus aureus [12]): Dose-dependent effect; Activity (Bacillus subtilis [14]): Dose-dependent effect; Activity (Streptomyces scabiei [15]): Dose-dependent effect
2 | CC1(C)[C@@H](O)C[C@H](O)[C@]2(C)[C@H]3CC=C4[C@@H]5C[C@@](C)(C(=O)O)CC[C@]5(C)CC[C@@]4(C)[C@]3(C)CC[C@@H]12 |  |  |  |  |  |  |  | MIC (Escherichia coli [16]): 16 µg/mL (≈ 33.8 µM)
3 | CC1(C)CC[C@H](O)[C@]2(C)[C@H]3CC=C4[C@@H]5C[C@@](C)(C(=O)O)CC[C@]5(C)CC[C@@]4(C)[C@]3(C)CC[C@@H]12 |  |  |  |  |  |  |  | MIC (Escherichia coli [16]): > 250 µg/mL
4 | CC1(C)CC[C@]2(C(=O)O)CC[C@]3(C)C(=CC[C@@H]4[C@@]5(C)CC[C@H](O)C(C)(C)[C@@H]5CC[C@]43C)[C@@H]2C1 [OLEANOLIC_ACID] |  |  |  |  |  |  |  | MIC (Escherichia coli [17]): 7.8 µg/mL (≈ 17.1 µM); MIC (Bacillus thuringiensis): 1.9 µg/mL (≈ 4.16 µM)
5 | CC1(C)[C@@H](O)[C@@H]2O[C@@H]2[C@]2(C)[C@H]3C(=O)C=C4[C@@H]5C[C@@](C)(C(=O)OCc6ccccc6)CC[C@]5(C)CC[C@@]4(C)[C@]3(C)CC[C@@H]12 | inactive | > 50 | > 50 | > 50 | > 50 | inactive | inactive | 
6 | CC1(C)C(=O)C=C[C@]2(C)[C@H]3CC=C4[C@@H]5C[C@@](C)(C(=O)OCc6ccccc6)CC[C@]5(C)CC[C@@]4(C)[C@]3(C)CC[C@@H]12 | inactive | > 34.6 | 34.6 (≈ 63.7 µM) | > 34.6 | > 32 | inactive | inactive | 
7 | CC1(C)CC[C@]2(C(=O)O)CC[C@]3(C)C(=CC[C@@H]4[C@@]5(C)C[C@@H](O)[C@H](O)C(C)(C)[C@@H]5CC[C@]43C)[C@@H]2C1 [MASLINIC ACID] |  |  |  |  |  |  |  | MIC (Escherichia coli [17]): 3.9 µg/mL (≈ 8.25 µM); MIC (Bacillus thuringiensis): 0.9 µg/mL (≈ 1.9 µM)
8 | CC1(C)[C@@H](O)CC[C@]2(C)[C@H]3C(=O)C=C4[C@@H]5C[C@@](C)(C(=O)O)CC[C@]5(C)CC[C@@]4(C)[C@]3(C)CC[C@@H]12 [ENOXOLONE] | inactive | > 50 | > 50 | > 50 | > 50 | inactive | inactive | inhibition (Staphylococcus aureus [18]): Active; Activity (Staphylococcus aureus [19]): inactive; Activity (Staphylococcus aureus [20]): Active; Activity (Bacillus subtilis [21]): inactive; Activity (Bacillus subtilis [22]): Active; Activity (Bacillus subtilis [23]): Active; Activity (Staphylococcus aureus [24]): Active; Activity (Streptomyces scabiei [11]): Active; Activity (Staphylococcus aureus [25]): inactive; inhibition (Staphylococcus aureus [26]): Active; Activity (Staphylococcus aureus [27]): inactive
9 | CCOC(=O)[C@@]1(C)CC[C@]2(C)CC[C@]3(C)C(=CC(=O)[C@@H]4[C@@]5(C)[C@@H](O)[C@H](O)[C@H](O)C(C)(C)[C@@H]5CC[C@]43C)[C@@H]2C1 | inactive | 16.9 (≈ 31.8 µM) | 2.1 (≈ 3.96 µM) | 4.2 (≈ 7.91 µM) | 4 (≈ 7.54 µM) | inactive | inactive | 
10 | CC1(C)[C@H](O)[C@@H]2O[C@@H]2[C@]2(C)[C@H]3C(=O)C=C4[C@@H]5C[C@@](C)(C(=O)OCc6ccccc6)CC[C@]5(C)CC[C@@]4(C)[C@]3(C)CC[C@@H]12 | inactive | > 36.7 | 36.7 (≈ 63.8 µM) | > 36.7 | > 32 | inactive | inactive | 
11 | CC1(C)C(=O)[C@@H]2O[C@@H]2[C@]2(C)[C@H]3C(=O)C=C4[C@@H]5C[C@@](C)(C(=O)OCc6ccccc6)CC[C@]5(C)CC[C@@]4(C)[C@]3(C)CC[C@@H]12 | inactive | > 50 | > 50 | > 50 | > 50 | inactive | inactive | 
12 | CC1(C)[C@@H](O)[C@@H](O)[C@H](O)[C@]2(C)[C@H]3CC=C4[C@@H]5C[C@@](C)(C(=O)OCc6ccccc6Cl)CC[C@]5(C)CC[C@@]4(C)[C@]3(C)CC[C@@H]12 | inactive | > 50 | > 50 | > 50 | > 50 | inactive | inactive | 
